Test results taken from publication PMC6658111 (Journal of molecular biology, 2018).
“And” between values parts separate entries of the source, which are not always exact repeats. Equal entries are not always repeated. Where two headings read alike, the source gives them in different places. Non-standard residues stand in square brackets, D forms with d. No end group written: not given here. pT = C[C@@H](OP(=O)(O)O)[C@H](N)C(=O)O; MBP = not defined here

Tests used:
[1] = test system: wild type CaMKII kinase domain (residues 1–283); format: binding; settings: ITC; for −TΔS: 25 °C, pH 7.5, Mg2+-AMPPNP, mean and standard deviation of the mean
[2] = test system: CaMKII^K43M,D136N kinase domain; assay: Isothermal titration calorimetry with K43M/D136N CaMKII kinase domain; format: binding, Drosophila; settings: ITC, 25 °C, pH 7.5, Mg2+-AMPPNP, mean and standard deviation of the mean, n=3
[3] = test system: CaMKII^D136N kinase domain (residues 1–283); format: binding; settings: ITC, 25 °C, pH 7.5, Mg2+-AMPPNP, mean and standard deviation of the mean, n=4
[4] = test system: wild type CaMKII kinase domain; design: species or system Drosophila; settings: LC-HRMS of final ITC mixture, Mg2+-AMPCP
How it was run: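 Sample is the end-point mixture of isothermal titration calorimetry at 25 °C. MBP-dEAG channel fragment was titrated into a cell holding the Drosophila CaMKII kinase domain (residues 1–283, E. coli-expressed, wild type or D136N), with one 2 μl injection then 27 × 10 μl. Partners were first co-dialysed against 25 mM HEPES pH 7.5, 150 mM KCl, 0.5 mM TCEP, then with 1 mM MgCl₂ + 250 μM nucleotide. Final composition was 5 mM MgCl₂ and 1 mM nucleotide.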

wild type dEAG channel = assay: Two-electrode voltage clamp in oocytes, wild type dEAG channel; format: cell-based, Drosophila; settings: Xenopus laevis oocytes, co-expression with inactive kinase (K43M/D136N); n=6–8
How it was run: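 Xenopus oocytes were defolliculated with 75 µg/ml Liberase for 40–60 min in Ca²⁺-free ND96. Stage V–VI cells were injected with premixed channel and kinase cRNA, then kept 1–5 d at 16 °C in storage solution containing gentamycin. Currents were recorded by standard two-microelectrode voltage clamp under continuous perfusion with 96 mM NaCl, 2 mM KCl, 0.3 mM CaCl₂, 1 mM MgCl₂, 5 mM HEPES, pH 7.4.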

T787A dEAG channel = assay: Two-electrode voltage clamp in oocytes, T787A dEAG channel; format: cell-based, Drosophila; settings: Xenopus laevis oocytes, n=7–10
Chain of T787A dEAG channel (Q02280 whole entry T787A, the tested form may be a part): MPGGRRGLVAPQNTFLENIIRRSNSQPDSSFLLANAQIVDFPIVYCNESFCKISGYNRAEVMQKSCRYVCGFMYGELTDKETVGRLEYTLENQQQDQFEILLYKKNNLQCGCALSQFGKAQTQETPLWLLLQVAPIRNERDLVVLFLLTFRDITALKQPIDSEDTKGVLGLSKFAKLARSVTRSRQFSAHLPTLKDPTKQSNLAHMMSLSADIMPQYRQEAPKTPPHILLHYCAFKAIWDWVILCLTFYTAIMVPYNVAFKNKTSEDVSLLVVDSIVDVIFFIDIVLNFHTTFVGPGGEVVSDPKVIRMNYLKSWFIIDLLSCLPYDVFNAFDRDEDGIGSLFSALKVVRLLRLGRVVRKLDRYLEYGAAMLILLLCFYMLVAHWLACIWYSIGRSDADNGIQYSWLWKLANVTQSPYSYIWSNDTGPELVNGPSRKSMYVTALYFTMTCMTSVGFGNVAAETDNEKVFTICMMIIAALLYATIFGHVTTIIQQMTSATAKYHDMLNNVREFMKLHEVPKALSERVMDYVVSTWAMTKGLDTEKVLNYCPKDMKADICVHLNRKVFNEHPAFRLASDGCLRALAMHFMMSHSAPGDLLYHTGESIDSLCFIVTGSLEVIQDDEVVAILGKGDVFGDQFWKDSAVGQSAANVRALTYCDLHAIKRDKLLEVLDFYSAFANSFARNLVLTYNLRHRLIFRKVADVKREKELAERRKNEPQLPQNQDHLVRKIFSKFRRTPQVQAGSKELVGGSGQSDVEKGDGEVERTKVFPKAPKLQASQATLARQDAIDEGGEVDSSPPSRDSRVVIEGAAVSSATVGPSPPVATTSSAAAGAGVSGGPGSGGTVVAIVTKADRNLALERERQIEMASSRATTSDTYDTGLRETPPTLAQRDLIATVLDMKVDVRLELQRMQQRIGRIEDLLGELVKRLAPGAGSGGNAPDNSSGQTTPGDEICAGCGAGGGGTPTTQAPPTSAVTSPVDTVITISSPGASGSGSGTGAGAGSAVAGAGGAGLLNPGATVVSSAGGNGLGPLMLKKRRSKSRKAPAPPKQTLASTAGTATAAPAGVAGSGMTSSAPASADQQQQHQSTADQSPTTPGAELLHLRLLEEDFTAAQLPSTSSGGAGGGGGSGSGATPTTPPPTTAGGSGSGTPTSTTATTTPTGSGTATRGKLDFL

[5] = target: T1, CaMKII kinase domain D136N mutant (residues 1–283) (Drosophila, UniProt Q00168 1-283, D136N); assay: ITC
T1 sequence (Q00168 1-283 D136N): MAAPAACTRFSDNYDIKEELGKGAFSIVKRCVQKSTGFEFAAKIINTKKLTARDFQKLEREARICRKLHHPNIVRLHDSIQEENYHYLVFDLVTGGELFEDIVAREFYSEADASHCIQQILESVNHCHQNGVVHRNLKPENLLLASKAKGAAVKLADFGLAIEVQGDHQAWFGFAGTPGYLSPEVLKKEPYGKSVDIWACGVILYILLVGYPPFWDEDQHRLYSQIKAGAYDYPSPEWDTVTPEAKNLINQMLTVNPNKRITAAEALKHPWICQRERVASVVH

[6] = target: T2, wild type CaMKII kinase domain (residues 1–283) (Drosophila, UniProt Q00168 1-283); assay: ITC
T2 sequence (Q00168 1-283): as the sequence (Q00168 1-283 D136N) above, with N136D counted along it

[7] = target: T1, CaMKII kinase domain D136N mutant …; assay: ITC; remark: listed apart in the source
[8] = target: CaMKII kinase domain K43M/D136N mutant (Drosophila, UniProt Q00168 1-283, K43M | D136N); assay: ITC
Chain of CaMKII kinase domain K43M/D136N mutant (Q00168 1-283 K43M/D136N): as the sequence (Q00168 1-283 D136N) above, with K43M counted along it

[9] = target: T2, wild type CaMKII kinase domain …; assay: ITC; remark: listed apart in the source
[10] = target: T2, wild type CaMKII kinase domain …; assay: ITC; remark: listed apart in the source
[11] = target: T1, CaMKII kinase domain D136N mutant …; assay: crystal structure
[12] = dEAGlong, individually fitted, n=4 (WT), n=3 (R784A, D789A)

## EAGlong^D789A: alanine mutant D789A of MBP-dEAGlong ({MBP}-VFPKAPKLQASQATLARQDTIAEGGEVDSSPPSRDSRVVIEGAAVSSATVGPS; reading uncertain)
[1]; [12]
  −TΔS: 5.7 ± 2.3 kcal/mol

## EAGlong^R784A: alanine mutant R784A of MBP-dEAGlong ({MBP}-VFPKAPKLQASQATLAAQDTIDEGGEVDSSPPSRDSRVVIEGAAVSSATVGPS; reading uncertain)
[1]; [12]
  −TΔS: 4.4 ± 4.7 kcal/mol

## EAGshort: dEAG residues 768 to 795 with mutations S778N and T781K, fused to maltose-binding protein ({MBP}-VFPKAPKLQANQAKLARQDTIDEGGEVD; reading uncertain; also: N-terminal His6, state not given here)
[1]; dEAGshort, wild type kinase, n=3
  −TΔS: 11.4 ± 0.9 kcal/mol
[2]
  −TΔS: 8.7 ± 0.1 kcal/mol
[3]
  −TΔS: 5.3 ± 3.8 kcal/mol
[4]
  phosphorylation state of fragment at end of ITC: dephosphorylated during the titration

## dEAGlong^P: phosphorylated dEAGlong channel fragment used in crystal structure (VFPKAPKLQASQATLARQD[pT]IDEGGEVDSSPPSRDSRVVIEGAAVSSATVGPS; also: phosphothreonine at T787)
[1]; fold tighter than expected for a kinase-substrate, typical KD from ref 27
  affinity relative to typical kinase-substrate (KD ~200 μM): approximately 200 fold

## inactive Drosophila kinase: full-length Drosophila CaMKII with two point mutations (K43M/D136N) in the active site
Wild type dEAG channel
  reduction of channel current: more than 10 fold
T787A dEAG channel
  effect of co-expressed kinase on channel activity: loss of measurable currents

## VFPKAPKLQANQAKLARQDTIDEGGEVD (domain or fragment, UniProt Q02280 768-795, looked up)
[5]
  Kd: 216 nM
  dH: -16.3 kcal/mol
  stoichiometry N: 0.83
[6]
  Kd: 94 nM
  dH: -21 kcal/mol
  stoichiometry N: 0.86
[7]
  Kd: 197 nM
  dH: -14.5 kcal/mol
  stoichiometry N: 0.81
[8]
  Kd: 173 nM
  dH: -18 kcal/mol
  stoichiometry N: 0.79

B1: MBP-dEAG_(long) (wild-type Drosophila EAG CaMKII-binding fragment, residues 768 to 820, fused to maltose-binding protein) (domain or fragment, UniProt Q02280 768-820, looked up)
chain: {MBP}-VFPKAPKLQASQATLARQDTIDEGGEVDSSPPSRDSRVVIEGAAVSSATVGPS
modifications: reading uncertain
[9]
  Kd: 1000 nM
  dH: -7.3 kcal/mol
  stoichiometry N: 0.94
[10]
  Kd: 674 nM
  dH: -17.3 kcal/mol
  stoichiometry N: 0.96

B2: MBP-dEAG_(long) Q785A (domain or fragment, Drosophila, UniProt Q02280 768-820, looked up)
chain: VFPKAPKLQASQATLARADTIDEGGEVDSSPPSRDSRVVIEGAAVSSATVGPS
[10]
  Kd: 12600 nM
  dH: -18.5 kcal/mol
  stoichiometry N: 0.747 and 0.664

B3: MBP-dEAG_(long) R784A (domain or fragment, Drosophila, UniProt Q02280 768-820, looked up)
chain: VFPKAPKLQASQATLAAQDTIDEGGEVDSSPPSRDSRVVIEGAAVSSATVGPS
[10]
  Kd: 47000 nM
  dH: -10.3 kcal/mol
  stoichiometry N: 0.85

B4: MBP-dEAG_(long) E790A (domain or fragment, Drosophila, UniProt Q02280 768-820, looked up)
chain: VFPKAPKLQASQATLARQDTIDAGGEVDSSPPSRDSRVVIEGAAVSSATVGPS
[10]
  Kd: 2430 nM
  dH: -15.7 kcal/mol
  stoichiometry N: 1.06

B5: MBP-dEAG_(long) E793A (domain or fragment, Drosophila, UniProt Q02280 768-820, looked up)
chain: VFPKAPKLQASQATLARQDTIDEGGAVDSSPPSRDSRVVIEGAAVSSATVGPS
[10]
  Kd: 1680 nM
  dH: -16.7 kcal/mol
  stoichiometry N: 0.978

B6: MBP-dEAG_(long) L782A (domain or fragment, Drosophila, UniProt Q02280 768-820, looked up)
chain: VFPKAPKLQASQATAARQDTIDEGGEVDSSPPSRDSRVVIEGAAVSSATVGPS
[10]
  Kd: 24600 nM
  dH: -3.75 kcal/mol
  stoichiometry N: 1.28 and 0.645

B7: MBP-dEAG_(long) D789A (domain or fragment, Drosophila, UniProt Q02280 768-820, looked up)
chain: VFPKAPKLQASQATLARQDTIAEGGEVDSSPPSRDSRVVIEGAAVSSATVGPS
[10]
  Kd: 7300 nM
  dH: -12.7 kcal/mol
  stoichiometry N: 1.02

B8: MBP-dEAG_(long) I788A (domain or fragment, Drosophila, UniProt Q02280 768-820, looked up)
chain: VFPKAPKLQASQATLARQDTADEGGEVDSSPPSRDSRVVIEGAAVSSATVGPS
[10]
  Kd: 80300 nM
  dH: -10.5 kcal/mol
  stoichiometry N: 0.667 and 1.09

## {MBP}-VFPKAPKLQANQAKLARQD[pT]IDEGGEVD (domain or fragment, Drosophila, UniProt Q02280 768-795, looked up, reading uncertain) [MBP-dEAG_(short)^P (phosphorylated dEAG_(short), phosphorylated at T787)]
[5]
  Kd: 0.475 nM
  dH: -8.9 kcal/mol
  stoichiometry N: 1.07

B9: phosphorylated dEAG_(long) channel fragment (dEAG_(long)^P), MBP removed (domain or fragment, Drosophila, UniProt Q02280 768-820, looked up)
chain: VFPKAPKLQASQATLARQD[pT]IDEGGEVDSSPPSRDSRVVIEGAAVSSATVGPS
modifications: also: phosphothreonine at T787
[11]
  binding result: binds
